Measured values as given in ChEMBL document CHEMBL1121540, “Synthesis and antibacterial activity of new 1-oxa-1-dethiacephalosporins” (1980).
Values after ≈ are worked out from the molar mass of the structure shown.

test system: Bacillus subtilis; experiment: In vitro minimum inhibitory concentration (MIC) against ATCC 6633 strain of Bacillus subtilis; format: functional
Summary of the method: (§1)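 Agar dilution on heart infusion agar; the MIC is read as the lowest concentration that inhibits growth of the strain.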

| SMILES | MIC [µg/mL] |
| --- | --- |
| CC(C)O/N=C(\C(=O)N[C@@H]1C(=O)N2C(C(=O)O)=CCO[C@H]12)c1csc(N)n1 | 50 (≈ 126 µM) |
| C=CCO/N=C(\C(=O)N[C@@H]1C(=O)N2C(C(=O)O)=CCO[C@H]12)c1csc(N)n1 | 100 (≈ 254 µM) |
| CCO/N=C(\C(=O)N[C@@H]1C(=O)N2C(C(=O)O)=CCO[C@H]12)c1csc(N)n1 | 50 (≈ 131 µM) |
| CO/N=C(/C(=O)N[C@@H]1C(=O)N2C(C(=O)O)=CCO[C@H]12)c1csc(N)n1 | 100 (≈ 272 µM) |
| CCCCO/N=C(\C(=O)N[C@@H]1C(=O)N2C(C(=O)O)=CCO[C@H]12)c1csc(N)n1 | 50 (≈ 122 µM) |
| CO/N=C(\C(=O)N[C@@H]1C(=O)N2C(C(=O)O)=CCO[C@H]12)c1csc(N)n1 | 100 (≈ 272 µM) |
| CO/N=C(\C(=O)N[C@@H]1C(=O)N2C(C(=O)O)=CCO[C@H]12)c1ccco1 | 50 (≈ 149 µM) |
| C#CCO/N=C(\C(=O)N[C@@H]1C(=O)N2C(C(=O)O)=CCO[C@H]12)c1csc(N)n1 | 25 (≈ 63.9 µM) |
| CO/N=C(\C(=O)N[C@@H]1C(=O)N2C(C(=O)O)=CCO[C@H]12)c1ccccc1 | 25 (≈ 72.4 µM) |
| CO/N=C(\C(=O)N[C@@H]1C(=O)N2C(C(=O)O)=CCS[C@H]12)c1csc(N)n1 [CEFTIZOXIME] | 25 (≈ 65.2 µM) |

test system: Pseudomonas aeruginosa; experiment: In vitro minimum inhibitory concentration (MIC) against NCTC 10490 strain of Pseudomonas aeruginosa; format: functional; summary of the method: as §1

| SMILES | MIC [µg/mL] |
| --- | --- |
| CC(C)O/N=C(\C(=O)N[C@@H]1C(=O)N2C(C(=O)O)=CCO[C@H]12)c1csc(N)n1 | 12.5 (≈ 31.6 µM) |
| C=CCO/N=C(\C(=O)N[C@@H]1C(=O)N2C(C(=O)O)=CCO[C@H]12)c1csc(N)n1 | 50 (≈ 127 µM) |
| CCO/N=C(\C(=O)N[C@@H]1C(=O)N2C(C(=O)O)=CCO[C@H]12)c1csc(N)n1 | 3.13 (≈ 8.21 µM) |
| CO/N=C(/C(=O)N[C@@H]1C(=O)N2C(C(=O)O)=CCO[C@H]12)c1csc(N)n1 | 800 (≈ 2180 µM) |
| CCCCO/N=C(\C(=O)N[C@@H]1C(=O)N2C(C(=O)O)=CCO[C@H]12)c1csc(N)n1 | 12.5 (≈ 30.5 µM) |
| CO/N=C(\C(=O)N[C@@H]1C(=O)N2C(C(=O)O)=CCO[C@H]12)c1csc(N)n1 | 800 (≈ 2180 µM) |
| CO/N=C(\C(=O)N[C@@H]1C(=O)N2C(C(=O)O)=CCO[C@H]12)c1ccco1 | 800 (≈ 2390 µM) |
| C#CCO/N=C(\C(=O)N[C@@H]1C(=O)N2C(C(=O)O)=CCO[C@H]12)c1csc(N)n1 | 400 (≈ 1020 µM) |
| CO/N=C(\C(=O)N[C@@H]1C(=O)N2C(C(=O)O)=CCO[C@H]12)c1ccccc1 | 800 (≈ 2320 µM) |
| CO/N=C(\C(=O)N[C@@H]1C(=O)N2C(C(=O)O)=CCS[C@H]12)c1csc(N)n1 [CEFTIZOXIME] | 25 (≈ 65.2 µM) |

test system: Klebsiella pneumoniae; experiment: In vitro minimum inhibitory concentration (MIC) against Klebsiella pneumonia 12; format: functional; summary of the method: as §1

| SMILES | MIC [µg/mL] |
| --- | --- |
| CC(C)O/N=C(\C(=O)N[C@@H]1C(=O)N2C(C(=O)O)=CCO[C@H]12)c1csc(N)n1 | 0.78 (≈ 1.97 µM) |
| C=CCO/N=C(\C(=O)N[C@@H]1C(=O)N2C(C(=O)O)=CCO[C@H]12)c1csc(N)n1 | 1.56 (≈ 3.97 µM) |
| CCO/N=C(\C(=O)N[C@@H]1C(=O)N2C(C(=O)O)=CCO[C@H]12)c1csc(N)n1 | 0.1 (≈ 0.262 µM) |
| CO/N=C(/C(=O)N[C@@H]1C(=O)N2C(C(=O)O)=CCO[C@H]12)c1csc(N)n1 | 1.56 (≈ 4.25 µM) |
| CCCCO/N=C(\C(=O)N[C@@H]1C(=O)N2C(C(=O)O)=CCO[C@H]12)c1csc(N)n1 | 3.13 (≈ 7.64 µM) |
| CO/N=C(\C(=O)N[C@@H]1C(=O)N2C(C(=O)O)=CCO[C@H]12)c1csc(N)n1 | 0.78 (≈ 2.12 µM) |
| CO/N=C(\C(=O)N[C@@H]1C(=O)N2C(C(=O)O)=CCO[C@H]12)c1ccco1 | 1.56 (≈ 4.65 µM) |
| C#CCO/N=C(\C(=O)N[C@@H]1C(=O)N2C(C(=O)O)=CCO[C@H]12)c1csc(N)n1 | 0.2 (≈ 0.511 µM) |
| CO/N=C(\C(=O)N[C@@H]1C(=O)N2C(C(=O)O)=CCO[C@H]12)c1ccccc1 | 12.5 (≈ 36.2 µM) |
| CO/N=C(\C(=O)N[C@@H]1C(=O)N2C(C(=O)O)=CCS[C@H]12)c1csc(N)n1 [CEFTIZOXIME] | 0.05 (≈ 0.13 µM) |

test system: Serratia marcescens; experiment: In vitro minimum inhibitory concentration (MIC) against Serratia marcescens.; format: functional; summary of the method: as §1

| SMILES | MIC [µg/mL] |
| --- | --- |
| CC(C)O/N=C(\C(=O)N[C@@H]1C(=O)N2C(C(=O)O)=CCO[C@H]12)c1csc(N)n1 | 25 (≈ 63.2 µM) |
| C=CCO/N=C(\C(=O)N[C@@H]1C(=O)N2C(C(=O)O)=CCO[C@H]12)c1csc(N)n1 | 100 (≈ 254 µM) |
| CCO/N=C(\C(=O)N[C@@H]1C(=O)N2C(C(=O)O)=CCO[C@H]12)c1csc(N)n1 | 12.5 (≈ 32.8 µM) |
| CO/N=C(/C(=O)N[C@@H]1C(=O)N2C(C(=O)O)=CCO[C@H]12)c1csc(N)n1 | 100 (≈ 272 µM) |
| CCCCO/N=C(\C(=O)N[C@@H]1C(=O)N2C(C(=O)O)=CCO[C@H]12)c1csc(N)n1 | 100 (≈ 244 µM) |
| CO/N=C(\C(=O)N[C@@H]1C(=O)N2C(C(=O)O)=CCO[C@H]12)c1csc(N)n1 | 100 (≈ 272 µM) |
| CO/N=C(\C(=O)N[C@@H]1C(=O)N2C(C(=O)O)=CCO[C@H]12)c1ccco1 | 100 (≈ 298 µM) |
| C#CCO/N=C(\C(=O)N[C@@H]1C(=O)N2C(C(=O)O)=CCO[C@H]12)c1csc(N)n1 | 100 (≈ 256 µM) |
| CO/N=C(\C(=O)N[C@@H]1C(=O)N2C(C(=O)O)=CCO[C@H]12)c1ccccc1 | 100 (≈ 290 µM) |
| CO/N=C(\C(=O)N[C@@H]1C(=O)N2C(C(=O)O)=CCS[C@H]12)c1csc(N)n1 [CEFTIZOXIME] | 50 (≈ 130 µM) |

test system: Proteus mirabilis; experiment: In vitro minimum inhibitory concentration (MIC) against Proteus mirabilis 1; format: functional; summary of the method: as §1

| SMILES | MIC [µg/mL] |
| --- | --- |
| CC(C)O/N=C(\C(=O)N[C@@H]1C(=O)N2C(C(=O)O)=CCO[C@H]12)c1csc(N)n1 | 0.2 (≈ 0.506 µM) |
| C=CCO/N=C(\C(=O)N[C@@H]1C(=O)N2C(C(=O)O)=CCO[C@H]12)c1csc(N)n1 | 0.1 (≈ 0.254 µM) |
| CCO/N=C(\C(=O)N[C@@H]1C(=O)N2C(C(=O)O)=CCO[C@H]12)c1csc(N)n1 | 0.05 (≈ 0.131 µM) |
| CO/N=C(/C(=O)N[C@@H]1C(=O)N2C(C(=O)O)=CCO[C@H]12)c1csc(N)n1 | 3.13 (≈ 8.52 µM) |
| CCCCO/N=C(\C(=O)N[C@@H]1C(=O)N2C(C(=O)O)=CCO[C@H]12)c1csc(N)n1 | 0.78 (≈ 1.91 µM) |
| CO/N=C(\C(=O)N[C@@H]1C(=O)N2C(C(=O)O)=CCO[C@H]12)c1csc(N)n1 | 0.2 (≈ 0.544 µM) |
| CO/N=C(\C(=O)N[C@@H]1C(=O)N2C(C(=O)O)=CCO[C@H]12)c1ccco1 | 0.78 (≈ 2.33 µM) |
| C#CCO/N=C(\C(=O)N[C@@H]1C(=O)N2C(C(=O)O)=CCO[C@H]12)c1csc(N)n1 | 0.1 (≈ 0.256 µM) |
| CO/N=C(\C(=O)N[C@@H]1C(=O)N2C(C(=O)O)=CCO[C@H]12)c1ccccc1 | 6.25 (≈ 18.1 µM) |
| CO/N=C(\C(=O)N[C@@H]1C(=O)N2C(C(=O)O)=CCS[C@H]12)c1csc(N)n1 [CEFTIZOXIME] | 0.025 (≈ 0.0652 µM) |

test system: Escherichia coli; experiment: In vitro minimum inhibitory concentration (MIC) against NIHJ JC-2 strain of Escherichia coli; format: functional; summary of the method: as §1

| SMILES | MIC [µg/mL] |
| --- | --- |
| CC(C)O/N=C(\C(=O)N[C@@H]1C(=O)N2C(C(=O)O)=CCO[C@H]12)c1csc(N)n1 | 0.78 (≈ 1.97 µM) |
| C=CCO/N=C(\C(=O)N[C@@H]1C(=O)N2C(C(=O)O)=CCO[C@H]12)c1csc(N)n1 | 3.13 (≈ 7.96 µM) |
| CCO/N=C(\C(=O)N[C@@H]1C(=O)N2C(C(=O)O)=CCO[C@H]12)c1csc(N)n1 | 0.1 (≈ 0.262 µM) |
| CO/N=C(/C(=O)N[C@@H]1C(=O)N2C(C(=O)O)=CCO[C@H]12)c1csc(N)n1 | 6.25 (≈ 17 µM) |
| CCCCO/N=C(\C(=O)N[C@@H]1C(=O)N2C(C(=O)O)=CCO[C@H]12)c1csc(N)n1 | 0.78 (≈ 1.91 µM) |
| CO/N=C(\C(=O)N[C@@H]1C(=O)N2C(C(=O)O)=CCO[C@H]12)c1csc(N)n1 | 0.2 (≈ 0.544 µM) |
| CO/N=C(\C(=O)N[C@@H]1C(=O)N2C(C(=O)O)=CCO[C@H]12)c1ccco1 | 6.25 (≈ 18.6 µM) |
| C#CCO/N=C(\C(=O)N[C@@H]1C(=O)N2C(C(=O)O)=CCO[C@H]12)c1csc(N)n1 | 1.56 (≈ 3.99 µM) |
| CO/N=C(\C(=O)N[C@@H]1C(=O)N2C(C(=O)O)=CCO[C@H]12)c1ccccc1 | 25 (≈ 72.4 µM) |
| CO/N=C(\C(=O)N[C@@H]1C(=O)N2C(C(=O)O)=CCS[C@H]12)c1csc(N)n1 [CEFTIZOXIME] | 0.05 (≈ 0.13 µM) |

test system: Staphylococcus aureus; experiment: In vitro minimum inhibitory concentration (MIC) against 209P JC-1 strain of Staphylococcus aureus; format: functional; summary of the method: as §1

| SMILES | MIC [µg/mL] |
| --- | --- |
| CC(C)O/N=C(\C(=O)N[C@@H]1C(=O)N2C(C(=O)O)=CCO[C@H]12)c1csc(N)n1 | 12.5 (≈ 31.6 µM) |
| C=CCO/N=C(\C(=O)N[C@@H]1C(=O)N2C(C(=O)O)=CCO[C@H]12)c1csc(N)n1 | 6.25 (≈ 15.9 µM) |
| CCO/N=C(\C(=O)N[C@@H]1C(=O)N2C(C(=O)O)=CCO[C@H]12)c1csc(N)n1 | 6.25 (≈ 16.4 µM) |
| CO/N=C(/C(=O)N[C@@H]1C(=O)N2C(C(=O)O)=CCO[C@H]12)c1csc(N)n1 | 12.5 (≈ 34 µM) |
| CCCCO/N=C(\C(=O)N[C@@H]1C(=O)N2C(C(=O)O)=CCO[C@H]12)c1csc(N)n1 | 12.5 (≈ 30.5 µM) |
| CO/N=C(\C(=O)N[C@@H]1C(=O)N2C(C(=O)O)=CCO[C@H]12)c1csc(N)n1 | 25 (≈ 68.1 µM) |
| CO/N=C(\C(=O)N[C@@H]1C(=O)N2C(C(=O)O)=CCO[C@H]12)c1ccco1 | 12.5 (≈ 37.3 µM) |
| C#CCO/N=C(\C(=O)N[C@@H]1C(=O)N2C(C(=O)O)=CCO[C@H]12)c1csc(N)n1 | 12.5 (≈ 31.9 µM) |
| CO/N=C(\C(=O)N[C@@H]1C(=O)N2C(C(=O)O)=CCO[C@H]12)c1ccccc1 | 1.56 (≈ 4.52 µM) |
| CO/N=C(\C(=O)N[C@@H]1C(=O)N2C(C(=O)O)=CCS[C@H]12)c1csc(N)n1 [CEFTIZOXIME] | 6.25 (≈ 16.3 µM) |
